This is a sample that favours compounds with a hit; in the whole collection about 2.5% have one here.
PMI act satM6P = PMI (human) activation, high substrate | coupled PMI enzyme assay, resazurin fluorescence, 20 min; active compounds read high; 1 = untreated enzyme, 0 = substrate-free blank | hit rate 0.34% among 190,000 | activation factor at 20 µM;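 active = activation factor of 2 or more at 20 µM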
Target sequence (P34949 whole entry, looked up): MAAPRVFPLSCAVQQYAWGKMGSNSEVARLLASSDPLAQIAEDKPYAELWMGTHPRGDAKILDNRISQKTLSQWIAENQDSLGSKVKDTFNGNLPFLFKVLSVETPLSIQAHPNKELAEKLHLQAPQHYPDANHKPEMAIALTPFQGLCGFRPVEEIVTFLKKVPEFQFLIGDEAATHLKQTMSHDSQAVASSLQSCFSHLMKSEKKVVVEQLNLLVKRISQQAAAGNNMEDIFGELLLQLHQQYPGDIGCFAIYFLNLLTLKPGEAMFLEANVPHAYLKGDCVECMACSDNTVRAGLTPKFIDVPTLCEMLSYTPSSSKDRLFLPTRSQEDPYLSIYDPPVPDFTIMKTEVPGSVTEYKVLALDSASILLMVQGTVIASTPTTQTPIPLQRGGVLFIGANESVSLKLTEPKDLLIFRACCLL
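Test system: human phosphomannose isomerase with PGI, G6PDH, diaphorase coupling enzymes; Amount: PMI at 15 ng/mL final; Reagent: Mannose-6-phosphate 1.0 mM (near-saturating) plus 0.22 mM NADP+; Timing: 20 min, room temperature; Technique: resorufin fluorescence at Ex 544/Em 590 nm; Dosing: 20 µM single dose.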
Diaphorase inh = inhibits diaphorase or chemically oxidizes, flagging diaphorase assay artifacts | AID 1217 | inhibition, % at 20 µM | hit rate 0.69% among 190,000 | diaphorase resazurin-to-resorufin fluorescence, NADH, 16 min; bacterial (C. kluyveri) enzyme, not human;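 active = primary screen inhibition at 20 µM above a set limit, cut at about 50% in these data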
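Test system: diaphorase enzyme from Clostridium kluyveri; amount: diaphorase at 0.14 U/mL in enzyme working solution; detection: fluorescence of resorufin formed from resazurin, Ex 544/Em 590 nm; times: reaction incubation of 16 min at room temperature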
Diaph act CS = diaphorase activation or chemical reduction counter-screen. Diaphorase/resazurin coupled assay, resorufin fluorescence, 16 min; active compounds read high; 1 = vehicle wells, 0 = NADH-free wells. activation factor at 20 µM. hit rate 0.005% among 190,000. AID 1229;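 active = diaphorase activity raised at least twofold by the compound at 20 µM; inactive = activation factor below 2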
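test system = bacterial diaphorase enzyme (C. kluyveri) | quantity = enzyme 0.07 U/mL final | reagent = NADH substrate 0.114 mM plus resazurin dye 0.1 mM, final | incubation = 16 min enzyme reaction, ambient temperature | buffer or medium = HEPES pH 7.4 buffer with MgCl2 and Tween 20 | signal = fluorescence of resorufin, 544 nm excitation, 590 nm emission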
PMI activator = phosphomannose isomerase (human) activation; P34949; purified human PMI, coupled resazurin fluorescence, 20 min; active compounds read high; 1 = vehicle control, 0 substrate-free wells; activation factor at 20 µM; hit rate 0.005% among 190,000; AID 1214;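 active = activation factor of 2 or more at 20 µM, relative to plate controls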
FLuc act counter = affects firefly luciferase, flagging false hits in luciferase stimulation screens; P08659; ATPlite luciferase biochemical, luminescence, 10 min; 0 = ATP-free wells, 1 = DMSO control; activation factor at 10 µM; 200,000 tested, under 10 active; AID 1027;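 active = luciferase activation factor, scaled between plate controls, of at least 2 with compound at 10 µM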
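Assay system: Luciferase/luciferin reagent mix; Medium: PBS as buffer for the ATP substrate; Dosing: test compounds dosed from 2 mM stocks in 100% DMSO; Times: 10 min, room temperature; Signal: luminescence from luciferase reaction; Read-out: luciferase activation; Controls: No-ATP low control, compound-free enzyme-plus-ATP high control.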
FLuc inhib CS = Photinus pyralis luciferase inhibition counter-screen; inhibition, % at 10 µM; hit rate 1.5% among 200,000; ATPLite firefly luciferase biochemical luminescence, 10 min;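 active = inhibition above about 50% when tested at 10 µM, limit read from the data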
Of the large screens only hits and unclear results are named; the others gave an inactive call.

CC(C)c1nc2c(c(=O)c3ccccc3n2C)c(=O)n1-c1ccc(F)cc1	none
Cc1ccc(N=Cc2cccc(O)c2O)c(C)c1	Diaphorase inh 67
S=C(c1ccc(-c2cccc(Cl)c2)o1)N1CCCCC1	FLuc inhib CS 54
CCC1Nc2ccccc2-c2nnc(SC)nc2O1 (configuration not stated)	none
CCSc1nnc(NC(=O)c2cc3c(s2)CCCC3)s1	none
CC(=O)c1c(C)[nH]c(C(=O)Nc2ccc(C)cn2)c1C	FLuc inhib CS 88
CCn1ncc([C@@H]2C[C@H]3CN(Cc4cccc(Cl)c4)C(=O)[C@]34CCCN24)c1C	none
CCOc1ccc2nc(NC(=O)COC)sc2c1	none
O=C(Nc1nc2ccc(S(=O)(=O)N3CCCC3)cc2s1)c1ccccn1	none
O=c1/c(=C/c2ccc(O)c([N+](=O)[O-])c2)sc2nc3ccccc3n12	Diaphorase inh 113
Nc1c(C(=O)Nc2nc3ccccc3s2)sc2nc(-c3cccs3)ccc12	none
O=C1c2sc3nc4ccccc4n3c2C(=O)N1c1ccccc1Cl	none
C/C(=N/NC(=O)c1ccco1)c1cccc(NC(=O)c2ccc(C)s2)c1	FLuc inhib CS 69
Cc1cc(C)nc(NC(=O)c2ccc(Cl)cc2[N+](=O)[O-])c1	none
O=C(NNc1cc(Br)c(O)c(Br)c1)c1ccccc1	PMI act satM6P 2
O=C(N/N=C/c1ccc(Br)s1)c1ccccn1	FLuc inhib CS 66
N=c1cc(C2(O)CCCCC2)n2c(nc3ccccc32)s1	FLuc inhib CS 94
Cc1ccc(/C=C2\CCCC3=C2NC(=S)NC3c2ccc(C)cc2)cc1 (configuration not stated)	PMI act satM6P 2
COc1ccccc1Nc1nc(-c2c(C)[nH]c3ccccc23)cs1	PMI act satM6P 2
CC1CCN(C(=S)Nc2ccc(SC(F)F)cc2)CC1	FLuc inhib CS 66
O=C(NCc1ccco1)c1cccn2c(=O)c3cc4ccccc4cc3nc12	PMI act satM6P 2.4, Diaphorase inh 66, PMI activator 2
O=C(NC1CCCCC1)c1noc2c1CCCCC2	none
COC(c1ccccc1)c1nnc(CCC(=O)NCc2cccc(-n3cccn3)c2)o1 (configuration not stated)	none
Cc1ccc(S(=O)(=O)NC(=O)NN2CCCCCC2)cc1	PMI act satM6P 2
Cc1ccc2nc(N3CCN(c4ccccc4F)CC3)c(C=O)c(=O)n2c1	Diaphorase inh 53
CCOc1ccc2nc(NC(=O)CN3CCN(C)CC3)sc2c1	none
COc1cccc(CNc2ccc(Br)cn2)c1O	FLuc inhib CS 62
O=C(CSc1nnc(CCCN2C(=O)c3cccc4cccc(c34)C2=O)n1-c1ccccc1)N1CCN(CCO)CC1	Diaphorase inh 59
CCN(c1ccc(NC(=O)c2ccc(Cl)nc2)cc1)C(C)C	none
Cc1cccc(C(=O)NC(=S)Nc2ccccc2C(F)(F)F)c1	none
CCOc1ccc(/C=N/NC(=O)c2cc(-c3ccco3)nc3ccccc23)cc1	FLuc inhib CS 53
OCc1ccc(O)c2ncccc12	none
CC(C)c1ccc(Nc2nc(CC(=O)O)cs2)cc1	FLuc inhib CS 71
CC(O)/C=C/c1ccc2ccccc2n1 (configuration not stated)	none
Cc1nn(-c2cccc(C(F)(F)F)c2)c(Cl)c1/C=N/Nc1cccc(C(=O)O)c1	PMI act satM6P 2.5
CCN=C1NN=C(c2cc(C)n(CCc3ccccc3)c2C)CS1	PMI act satM6P 2.2
Cc1c(NC(=O)CSc2ccccc2Cl)c(=O)n(-c2ccccc2)n1C	none
O=C(Nc1ccc(N2CCOCC2)cc1)c1cnsn1	FLuc inhib CS 90
CC1=CC(=C2C(=O)c3ccccc3C2=O)C=C(C)N1Cc1ccco1	none
Cc1ccsc1/C=C1\CCC(C2CCCC2)C1=O (configuration not stated)	none
O=C1CC(Sc2nnnn2C2CCCCC2)C(=O)N1c1ccccc1 (configuration not stated)	FLuc inhib CS 57
C(=C\c1ccco1)/c1nc2ccccc2[nH]1	FLuc inhib CS 83
C=CCc1c(C)nc(-c2ccccc2)nc1N/N=C/c1ccccc1	none
COc1ccc(-c2nnc(N)s2)cc1	none
O=C(CCN1CCOCC1)NNC(=S)NC(=O)c1ccc(Br)cc1	Diaphorase inh 66
CCC(CC)C(=O)Nc1cccc(/C(C)=N\NC(=O)c2ccc(C)s2)c1	none
COc1ccc(/C=C2\CCc3ccccc3C2=O)cc1OC	none
Cc1cc(C2=NNC(=NCCc3ccccc3)SC2)c(C)n1CC1CCCO1 (configuration not stated)	none
Cc1cccc(/C=C\c2nc3ccccc3c(=O)[nH]2)c1	FLuc inhib CS 73
COc1ccccc1CC(=O)Nc1ccc2c(c1)C(=O)NC2=O	none
S=C(Nc1ccc2nsnc2c1)N1CCCCC1	Diaphorase inh 66
O=C1/C(=C/c2c[nH]c3ccccc23)CCC/C1=C\c1c[nH]c2ccccc12	none
CC(C)C(NC(=O)c1ccccc1)C(=O)NCCc1ccccc1 (configuration not stated)	none
COc1ccc(NC(=O)c2ccc3c(c2)OCO3)cc1Cl	FLuc inhib CS 61
S=C(Nc1ccc2nc(-c3ccccn3)c(-c3ccccn3)nc2c1)N1CCCCC1	none (no result: PMI act satM6P, Diaphorase inh, Diaph act CS, PMI activator)
O=C(/C=C/c1ccco1)Nc1ccc(-c2nc3ccccc3[nH]2)cc1	none
Cc1ccc2c(c1)-c1nc3ccccc3cc1C2=NC1CCCCC1	none
O=[N+]([O-])c1ccccc1-c1ccc(C(=S)N2CCCC2)o1	Diaphorase inh 53
C/C(CC(=O)Nc1cccc(C(F)(F)F)c1)=N\NC(=O)C1CCCCC1	none
CCOc1ccc2nc(NC(=O)Nc3ccccc3)sc2c1	none
Cc1cc(-c2ccccc2)nc(N/N=C/c2cccnc2)n1	FLuc inhib CS 74
c1ccc(-n2cnc3cc(NCc4ccco4)ccc32)cc1	none
C/C(=N\NC(=O)c1ccn(C)n1)c1cccc(NC(=O)c2ccc(C)s2)c1	FLuc inhib CS 73
CCOc1c2ccoc2nc2c(OC)c(OC)ccc12	none
Cc1cc(-c2csc(NC(=O)c3cc4ccccc4o3)n2)c(C)n1C	none
Cc1ccccc1/C=C1\CCCc2ccccc2C1=O	FLuc inhib CS 61
Cn1c(=O)[nH]c(=O)c2c1nc(N1CCOCC1)n2CCSc1nc2ccccc2[nH]1	none
CC(=O)c1c(C)[nH]c(C(=O)Nc2nc(-c3ccc(Cl)cc3)cs2)c1C	none
O=c1[nH]c(CSc2nnc(-c3cccnc3)n2C2CCCCC2)nc2ccccc12	none
CCOC(=O)C1CCN(C(=O)c2cccnc2Cl)CC1	none

Screening data: PubChem, Sanford-Burnham Center for Chemical Genomics
